Results reported in ChEMBL document CHEMBL3085650, “Extending the record of bis-γ-pyrone polypropionates from marine pulmonate mollusks” (J Nat Prod, 2013).

What was measured:
[1] = Growth inhibition of human Hs683 cells after 72 hrs by MTT assay; format: functional, cell-based; details: Hs 683, 72 h
Outline: (§1)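 Human cancer cell lines (from ATCC, ECACC or DSMZ) cultured 72 h with compound; viable cells measured by MTT colorimetric assay, where mitochondrial succinate dehydrogenase reduces yellow MTT to blue formazan, read by spectrophotometry. Optical density of treated versus control cells gives growth inhibition, expressed as IC50 (μM). Camptothecin and etoposide served as reference compounds.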

MCF7 = experiment: Growth inhibition of human MCF7 cells after 72 hrs by MTT assay; format: functional, cell-based; details: MCF7, 72 h; outline: as §1
PC-3 = experiment: Growth inhibition of human PC3 cells after 72 hrs by MTT assay; format: functional, cell-based; details: PC-3, 72 h; outline: as §1
[2] = Growth inhibition of human U373 cells after 72 hrs by MTT assay; format: functional, cell-based, U-373MG ATCC; details: U373 MG; outline: as §1
SK-MEL-28 = experiment: Growth inhibition of human SK-MEL-28 cells after 72 hrs by MTT assay; format: functional, cell-based; details: SK-MEL-28, 72 h; outline: as §1
A549 = experiment: Growth inhibition of human A549 cells after 72 hrs by MTT assay; format: functional, cell-based; details: A549, 72 h; outline: as §1

| Structure (SMILES) | IC50 (MCF7) | IC50 (PC-3) | IC50 (SK-MEL-28) | IC50 (A549) | IC50 [1] | IC50 [2] |
| --- | --- | --- | --- | --- | --- | --- |
| CCC(=O)O[C@@H](/C(C)=C/[C@@H](C)c1oc(CC)c(C)c(=O)c1C)[C@H](C)[C@@H](OC(=O)CC(C)C)[C@@H](C)c1oc([C@@H](C)[C@@H](O)CC)c(C)c(=O)c1C | 12 µM | 3 µM | 25 µM | 12 µM | 13 µM | 21 µM |
| CCc1oc([C@H](C)/C=C(\C)[C@H](OC(C)=O)[C@H](C)[C@@H](OC(=O)CC(C)C)[C@@H](C)c2oc([C@@H](C)[C@H](CC)OC(C)=O)c(C)c(=O)c2C)c(C)c(=O)c1C | 25 µM | 7 µM | 33 µM | 28 µM | 24 µM | 32 µM |
| CCc1oc([C@H](C)/C=C(\C)[C@H](O)[C@H](C)[C@@H](OC(=O)CC(C)C)[C@@H](C)c2oc([C@@H](C)[C@@H](O)CC)c(C)c(=O)c2C)c(C)c(=O)c1C | > 100 µM | > 100 µM | > 100 µM | > 100 µM | > 100 µM | > 100 µM |
| CC[C@@]1(O)C(=O)OCc2c1cc1n(c2=O)Cc2cc3ccccc3nc2-1 [CAMPTOTHECIN] | < 0.01 µM | 0.01 µM | < 0.01 µM | < 0.01 µM | < 0.01 µM | 0.015 µM |

The next lines start with results.

| IC50 (MCF7) | IC50 (PC-3) | IC50 (SK-MEL-28) | IC50 (A549) | Structure (SMILES) | IC50 [1] | IC50 [2] |
| --- | --- | --- | --- | --- | --- | --- |
| 4 µM | 2 µM | 7 µM | 3 µM | CCC(=O)O[C@@H](/C(C)=C/[C@@H](C)c1oc(CC)c(C)c(=O)c1C)[C@H](C)[C@@H](OC(=O)CC(C)C)[C@@H](C)c1oc([C@@H](C)[C@H](CC)OC(C)=O)c(C)c(=O)c1C | 3 µM | 9 µM |
| 15 µM | 3 µM | 25 µM | 15 µM | CCc1oc([C@H](C)/C=C(\C)[C@H](OC(C)=O)[C@H](C)[C@@H](OC(=O)CC(C)C)[C@@H](C)c2oc([C@@H](C)[C@@H](O)CC)c(C)c(=O)c2C)c(C)c(=O)c1C | 30 µM | 21 µM |
| 87 µM | 82 µM | > 100 µM | > 100 µM | CCC(=O)[C@@H](C)c1oc([C@H](C)[C@@H]2O[C@](O)([C@@H](C)c3oc(CC)c(C)c(=O)c3C)[C@@H](C)[C@@H](O)[C@@H]2C)c(C)c(=O)c1C | > 100 µM | > 100 µM |
| > 100 µM | > 100 µM | > 100 µM | > 100 µM | CCC(=O)[C@H](C)c1oc([C@H](C)[C@@H]2O[C@](O)([C@@H](C)c3oc(CC)c(C)c(=O)c3C)[C@@H](C)[C@@H](O)[C@@H]2C)c(C)c(=O)c1C | > 100 µM | > 100 µM |
| 21 µM | 16 µM | 23 µM | 26 µM | CCC(=O)[C@H](C)c1oc([C@H](C)[C@@H]2O[C@](O)([C@@H](C)c3oc(CC)c(C)c(=O)c3C)[C@@H](C)[C@@H](OC(=O)CC(C)C)[C@@H]2C)c(C)c(=O)c1C | 23 µM | 25 µM |
| 4 µM | > 100 µM | 3 µM | 2 µM | COc1cc([C@@H]2c3cc4c(cc3[C@@H](O[C@@H]3O[C@@H]5CO[C@@H](C)O[C@H]5[C@H](O)[C@H]3O)[C@H]3COC(=O)[C@H]23)OCO4)cc(OC)c1O [ETOPOSIDE] | 2 µM | 25 µM |
